In ChEMBL document CHEMBL3826882, “Discovery of 1-((2R,4aR,6R,7R,7aR)-2-Isopropoxy-2-oxidodihydro-4H,6H-spiro[furo[3,2-d][1,3,2]dioxaphosphinine-7,2'-oxetan]-6-yl)pyrimidine-2,4(1H,3H)-dione (JNJ-54257099), a 3'-5'-Cyclic Phosphate Ester Prodrug of 2'-Deoxy-2'-Spirooxetane Uridine Triphosphate Useful for HCV Inhibition” (J Med Chem, 2016):

Tests used:
[1] = target: RNA-directed RNA polymerase (Hepacivirus hominis, UniProt O39930); test: Inhibition of HCV RNA polymerase
[2] = system: Hepatocyte; test: Drug level in mouse primary hepatocyte supernatant treated with JNJ-54257099 at 2 to 62.5 uM after 4 to 24 hrs using radiolabeled compound by HPLC analysis; format: ADME, cell-based; details: hepatocytes
In short: (§1)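 Study A: primary cultured hepatocytes (mouse, rat, dog, human) incubated with 2 or 62.5 µM 5'-[3H]-labelled prodrug for 4 and 24 h. Cell lysates were analysed for triphosphate. Supernatants were protein-precipitated and profiled by HPLC with radioactivity detection. Cyclic monophosphate was also assessed by LC/MS/MS.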

[3] = system: Hepatocyte; test: Drug level in human primary hepatocyte supernatant treated with JNJ-54257099 at 2 to 62.5 uM after 4 to 24 hrs using radiolabeled compound by HPLC analysis; format: ADME, cell-based; details: hepatocytes; in short: as §1
[4] = system: Hepatocyte; test: Drug level in rat primary hepatocyte supernatant treated with JNJ-54257099 at 2 to 62.5 uM after 4 to 24 hrs using radiolabeled compound by HPLC analysis; format: ADME, cell-based; details: hepatocytes; in short: as §1
[5] = Drug level in dog primary hepatocyte supernatant treated with JNJ-54257099 at 2 to 62.5 uM after 4 to 24 hrs using radiolabeled compound by HPLC analysis; format: ADME, cell-based, Canis lupus familiaris; details: hepatocytes; in short: as §1
[6] = system: Hepatocyte; test: Drug level in human hepatocytes treated with JNJ-54257099 in presence of PDE4 inhibitor rolipram by LC-MS/MS analysis; format: ADME, cell-based
[7] = system: Hepatocyte; test: Drug level in human hepatocytes treated with JNJ-54257099 in presence of CYP2C8 and CYP2C9 inhibitor montelukast by LC-MS/MS analysis; format: ADME, cell-based
[8] = Drug level in dog primary hepatocytes treated with JNJ-54257099 at 2 to 62.5 uM after 4 hrs using radiolabeled compound by LC-MS/MS analysis; format: ADME, cell-based, Canis lupus familiaris, Hepatocyte; in short: as §1
[9] = system: Hepatocyte; test: Drug level in human hepatocytes treated with JNJ-54257099 in presence of pan-PDE inhibitor ibudilast by LC-MS/MS analysis; format: ADME, cell-based
[10] = system: Hepatocyte; test: Drug level in rat primary hepatocytes treated with JNJ-54257099 at 2 to 62.5 uM after 24 hrs using radiolabeled compound by LC-MS/MS analysis; format: ADME, cell-based; in short: as §1
[11] = target: CYP3A4 (Homo sapiens, UniProt P08684); test: Drug metabolism in baculovirus infected insect cell microsomes expressing human CYP3A4 assessed as CYP3A4-mediated half life at 22.7 uM; format: ADME
In short: (§2)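 Incubation at 22.7 µM with human CYP3A4 supersomes. Intrinsic clearance (µL/min.pmol P450) and half-life (min) were determined.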

[12] = target: Cytochrome P450 3A4 (Homo sapiens, UniProt P08684); test: Drug metabolism in baculovirus infected insect cell microsomes expressing human CYP3A4 assessed as CYP3A4-mediated intrinsic clearance per pmol CYP3A4 at 22.7 uM; format: ADME; details: recombinant enzyme; in short: as §2
[13] = Cytotoxicity against human HuH7-CMV-Luc cells assessed as reduction in cell proliferation after 3 days by 5-bromo-2'-deoxyuridine incorporation assay; format: cell-based, Huh-7
In short: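 Huh7 cells at 1,500 cells/well, five serial compound dilutions in triplicate, 3 days of incubation. Proliferation was quantified as BrdU incorporation into DNA by ELISA.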

[14] = system: Hepatitis C virus; test: Antiviral activity against HCV genotype 1b infected in human HuH7 cells assessed as inhibition of viral replication after 3 days by luciferase reporter gene assay; format: functional, organism-based, Hepacivirus hominis; details: Huh-7, 72 h
In short: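 HCV 1b subgenomic luciferase replicon (Huh7-luc, clone ET, adaptive mutations E1202G, T1280I, K1846T). 2,500 cells were incubated with compound over a 9-point, 1/4 dilution series for 3 days. Replication was read as luciferase activity.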

[15] = system: Hepatitis C virus; test: Antiviral activity against HCV genotype 3a infected in homozygous cDNA-uPA chimeric SCID mouse bearing humanized hepatocytes assessed as change in HCV RNA level in serum at 100 mg/kg, po qd administered through gavage for 7 days by RT-PCR method; format: functional, Hepacivirus hominis, Hepatocyte
In short: (§3)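 Male chimeric SCID cDNA-uPA+/+ mice with human hepatocyte liver (≥70% replacement by blood human albumin) and serum HCV RNA >1.0×10^6 copies/mL the week before dosing. Oral gavage for 7 days in 20% HP-β-CD, 50-200 mg/kg QD or BID. Serum sampled pre-dose on days 1, 2, 3, 5 and 7. Real-time PCR; mean change in log10 copies/mL, day 7 vs day 1 pre-dose.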

[16] = system: Hepatitis C virus; test: Antiviral activity against HCV genotype 3a infected in homozygous cDNA-uPA chimeric SCID mouse bearing humanized hepatocytes assessed as reduction in HCV RNA level in serum administered through oral gavage once daily for 7 days by RT-PCR method; format: functional, organism-based; details: Hepacivirus hominis, Hepatocyte; in short: as §3
[17] = system: Hepatitis C virus; test: Antiviral activity against HCV genotype 1a infected in homozygous cDNA-uPA chimeric SCID mouse bearing humanized hepatocytes assessed as change in HCV RNA level in serum at 100 mg/kg, po qd administered through gavage for 7 days by RT-PCR method; format: functional, Hepacivirus hominis, subtype 1a, Hepatocyte; in short: as §3
[18] = system: Hepatitis C virus; test: Antiviral activity against HCV genotype 3a infected in homozygous cDNA-uPA chimeric SCID mouse bearing humanized hepatocytes assessed as reduction in HCV RNA level in serum administered through oral gavage twice daily daily for 7 days by RT-PCR method; format: functional, organism-based; details: Hepacivirus hominis, Hepatocyte; in short: as §3
[19] = Prodrug conversion in dog cryopreserved hepatocytes assessed as 2'-deoxy-2'-spirooxetane uridine triphosphate level per million cells at 10 uM after 8 hrs by LC-MS/MS analysis; format: ADME, cell-based, Canis lupus familiaris, Hepatocyte
In short: (§4)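 Plated cryopreserved hepatocytes (study B) incubated with 10 µM unlabeled prodrug for 2, 8 or 24 h. Triphosphate measured in cell lysates and expressed as pmol/million hepatocytes. Quantification limit 2 ng/10^6 cells.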

[20] = system: Hepatocyte; test: Prodrug conversion in rat cryopreserved hepatocytes assessed as 2'-deoxy-2'-spirooxetane uridine triphosphate level per million cells at 10 uM after 2 hrs by LC-MS/MS analysis; format: ADME, cell-based; in short: as §4
[21] = system: Hepatocyte; test: Prodrug conversion in mouse cryopreserved hepatocytes assessed as 2'-deoxy-2'-spirooxetane uridine triphosphate level per million cells at 10 uM after 24 hrs by LC-MS/MS analysis; format: ADME, cell-based; in short: as §4
[22] = system: Hepatocyte; test: Prodrug conversion in rat cryopreserved hepatocytes assessed as 2'-deoxy-2'-spirooxetane uridine triphosphate level per million cells at 10 uM after 24 hrs by LC-MS/MS analysis; format: ADME, cell-based; in short: as §4
[23] = system: Hepatocyte; test: Prodrug conversion in mouse cryopreserved hepatocytes assessed as 2'-deoxy-2'-spirooxetane uridine triphosphate level per million cells at 10 uM after 2 hrs by LC-MS/MS analysis; format: ADME, cell-based; in short: as §4
[24] = system: Hepatocyte; test: Prodrug conversion in rat cryopreserved hepatocytes assessed as 2'-deoxy-2'-spirooxetane uridine triphosphate level per million cells at 10 uM after 8 hrs by LC-MS/MS analysis; format: ADME, cell-based; in short: as §4
[25] = system: Hepatocyte; test: Prodrug conversion in mouse cryopreserved hepatocytes assessed as 2'-deoxy-2'-spirooxetane uridine triphosphate level per million cells at 10 uM after 8 hrs by LC-MS/MS analysis; format: ADME, cell-based; in short: as §4
[26] = system: Hepatocyte; test: Prodrug conversion in human cryopreserved hepatocytes assessed as 2'-deoxy-2'-spirooxetane uridine triphosphate level per million cells at 10 uM after 2 hrs by LC-MS/MS analysis; format: ADME, cell-based; in short: as §4
[27] = Prodrug conversion in dog cryopreserved hepatocytes assessed as 2'-deoxy-2'-spirooxetane uridine triphosphate level per million cells at 10 uM after 24 hrs by LC-MS/MS analysis; format: ADME, cell-based, Canis lupus familiaris, Hepatocyte; in short: as §4
[28] = Prodrug conversion in dog cryopreserved hepatocytes assessed as 2'-deoxy-2'-spirooxetane uridine triphosphate level per million cells at 10 uM after 2 hrs by LC-MS/MS analysis; format: ADME, cell-based, Canis lupus familiaris, Hepatocyte; in short: as §4
[29] = system: Hepatocyte; test: Prodrug conversion in human cryopreserved hepatocytes assessed as 2'-deoxy-2'-spirooxetane uridine triphosphate level per million cells at 10 uM after 8 hrs by LC-MS/MS analysis; format: ADME, cell-based; in short: as §4
[30] = system: Hepatocyte; test: Prodrug conversion in human cryopreserved hepatocytes assessed as 2'-deoxy-2'-spirooxetane uridine triphosphate level per million cells at 10 uM after 24 hrs by LC-MS/MS analysis; format: ADME, cell-based; in short: as §4

Sequence of RNA-directed RNA polymerase (O39930 whole entry): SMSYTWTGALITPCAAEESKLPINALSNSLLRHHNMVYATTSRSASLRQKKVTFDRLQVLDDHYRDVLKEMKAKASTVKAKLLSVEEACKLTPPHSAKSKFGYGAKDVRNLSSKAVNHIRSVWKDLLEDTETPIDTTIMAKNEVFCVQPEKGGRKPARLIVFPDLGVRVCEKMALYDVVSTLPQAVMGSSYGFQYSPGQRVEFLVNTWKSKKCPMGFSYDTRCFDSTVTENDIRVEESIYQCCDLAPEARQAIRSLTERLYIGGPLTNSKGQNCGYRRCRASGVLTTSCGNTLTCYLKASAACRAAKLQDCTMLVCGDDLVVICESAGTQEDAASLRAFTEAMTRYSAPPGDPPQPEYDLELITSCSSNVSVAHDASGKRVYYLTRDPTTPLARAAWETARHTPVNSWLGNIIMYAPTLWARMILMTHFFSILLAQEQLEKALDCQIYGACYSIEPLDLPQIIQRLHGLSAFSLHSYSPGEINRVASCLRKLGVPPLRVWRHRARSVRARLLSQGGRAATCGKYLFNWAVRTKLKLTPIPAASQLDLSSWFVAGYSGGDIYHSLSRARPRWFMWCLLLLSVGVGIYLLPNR
Sequence of Cytochrome P450 3A4 (P08684 whole entry): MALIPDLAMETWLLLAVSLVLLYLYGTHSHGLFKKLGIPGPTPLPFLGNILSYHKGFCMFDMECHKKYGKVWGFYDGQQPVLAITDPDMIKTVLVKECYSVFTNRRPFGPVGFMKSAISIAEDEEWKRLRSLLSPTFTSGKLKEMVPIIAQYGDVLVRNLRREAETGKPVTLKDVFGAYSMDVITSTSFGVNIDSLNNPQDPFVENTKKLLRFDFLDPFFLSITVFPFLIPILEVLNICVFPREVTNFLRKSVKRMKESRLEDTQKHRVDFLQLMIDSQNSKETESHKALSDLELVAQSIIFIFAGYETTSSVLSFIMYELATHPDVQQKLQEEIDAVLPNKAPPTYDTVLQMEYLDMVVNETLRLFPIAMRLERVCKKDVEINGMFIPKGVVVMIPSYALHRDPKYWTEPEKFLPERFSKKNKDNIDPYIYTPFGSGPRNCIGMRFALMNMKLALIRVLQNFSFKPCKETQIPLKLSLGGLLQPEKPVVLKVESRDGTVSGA
Sequence of CYP3A4 (P08684 whole entry): as above

SMILES: O=c1ccn([C@@H]2O[C@H](COP(=O)(O)OP(=O)(O)OP(=O)(O)O)[C@@H](O)[C@]23CCO3)c(=O)[nH]1
- IC50 [1]: 1 µM
- Ki [1]: 0.13 µM

SMILES: O=c1ccn([C@@H]2O[C@H](CO)[C@@H](O)[C@]23CCO3)c(=O)[nH]1
- Drug metabolism [2]: metabolite_detected
- Drug metabolism [3]: metabolite_detected
- Drug metabolism [4]: metabolite_detected
- Drug metabolism [5]: metabolite_detected

SMILES: O=c1ccn([C@@H]2O[C@H](COP(=O)(O)O)[C@@H](O)[C@]23CCO3)c(=O)[nH]1
- Drug metabolism [6]: metabolite_detected
- Drug metabolism [7]: metabolite_detected
- Drug metabolism [8]: metabolite_detected
- Drug metabolism [9]: metabolite_detected
- Drug metabolism [10]: metabolite_detected

SMILES: CCOc1nc(N)nc2c1ncn2[C@@H]1O[C@@H]2CO[P@](=O)(OC(C)C)O[C@H]2[C@@]1(C)F
- half-life at 22.7 µM [11]: 1.27 h
- CL [12]: 0.1 µL/min
- CC50 at 72 h [13]: > 100 µM
- EC50 [14]: 0.3 µM

SMILES: CC(C)OC(=O)[C@H](C)N[P@](=O)(OC[C@H]1O[C@@H](n2ccc(=O)[nH]c2=O)[C@](C)(F)[C@@H]1O)Oc1ccccc1 [SOFOSBUVIR]
- Activity [15]: -0.97
- Activity [16]: Dose-dependent effect
- Activity [17]: -2.14
- Activity [18]: Dose-dependent effect

SMILES: CCCCOC(=O)[C@H](C)NP(=O)(OC[C@H]1O[C@@H](n2ccc(=O)[nH]c2=O)[C@@]2(CCO2)[C@@H]1O)Oc1ccccc1 (stereo partly drawn)
- Drug metabolism [19]: 0.021 pmol
- Drug metabolism [20]: 0.025 pmol
- Drug metabolism [21]: 0.023 pmol
- Drug metabolism [22]: 0.013 pmol
- Drug metabolism [23]: 0.028 pmol
- Drug metabolism [24]: 0.058 pmol
- Drug metabolism [25]: 0.066 pmol
- Drug metabolism [26]: 0.044 pmol
- CC50 at 72 h [13]: > 100 µM
- Drug metabolism [27]: 0.007 pmol
- Drug metabolism [28]: 0.01 pmol
- Drug metabolism [29]: 0.257 pmol
- Drug metabolism [30]: 0.173 pmol

SMILES: O=c1ccn([C@@H]2O[C@@H]3COP(=O)(O)O[C@H]3[C@]23CCO3)c(=O)[nH]1
- Drug metabolism [2]: metabolite_detected
- Drug metabolism [3]: metabolite_detected
- Drug metabolism [4]: metabolite_detected
- Drug metabolism [5]: metabolite_detected
- Drug metabolism [8]: metabolite_detected
- Drug metabolism [10]: metabolite_detected
